Data taken from ChEMBL document CHEMBL3232876, “Novel R-(+)-limonene-based thiosemicarbazones and their antitumor activity against human tumor cell lines” (Eur J Med Chem, 2014).

Columns and labels:
U-251 = experiment: Growth inhibition of human U251 cells after 48 hrs by sulforhodamine B assay; type: functional; conditions: U-251, 48 h
Method in brief: (§1)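 Tumour lines from NCI and Vero from the Rio de Janeiro Cell Bank, grown in RPMI 1640 with 5% fetal bovine serum, with penicillin:streptomycin added to experimental cultures. Each compound was tested at four 10-fold dilutions; sulforhodamine B staining at time zero and 48 h. Proliferation was calculated against T0 and drug-free controls, and GI50 came from sigmoidal regression of the concentration-response curves. Representative experiment in triplicate.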

[1] = Growth inhibition of human OVCAR3 cells after 48 hrs by sulforhodamine B assay; type: functional; conditions: OVCAR-3, 48 h; method in brief: as §1
786-0 = experiment: Growth inhibition of human 786-0 cells after 48 hrs by sulforhodamine B assay; type: functional; conditions: 786-0, 48 h; method in brief: as §1
[2] = Growth inhibition of human UACC62 cells after 48 hrs by sulforhodamine B assay; type: functional; conditions: UACC-62, 48 h; method in brief: as §1
NCI-H460 = experiment: Growth inhibition of human NCI-H460 cells after 48 hrs by sulforhodamine B assay; type: functional; conditions: NCI-H460, 48 h; method in brief: as §1
K562 = experiment: Growth inhibition of human K562 cells after 48 hrs by sulforhodamine B assay; type: functional; conditions: K562, 48 h; method in brief: as §1
MCF7 = experiment: Growth inhibition of human MCF7 cells after 48 hrs by sulforhodamine B assay; type: functional; conditions: MCF7, 48 h; method in brief: as §1
[3] = Growth inhibition of human NCI-ADR-RES cells after 48 hrs by sulforhodamine B assay; type: functional; method in brief: as §1
HT-29 = experiment: Growth inhibition of human HT-29 cells after 48 hrs by sulforhodamine B assay; type: functional; conditions: HT-29, 48 h; method in brief: as §1
[4] = (§2) Growth inhibition of African green monkey Vero cells after 48 hrs by sulforhodamine B assay; type: cell-based; conditions: chlorocebus sabaeus, Vero cells; method in brief: as §1
Vero = experiment: as §2; type: cell-based; conditions: chlorocebus sabaeus, vero, 48 h; method in brief: as §1
PC-3 = experiment: Growth inhibition of human PC3 cells after 48 hrs by sulforhodamine B assay; type: functional; conditions: PC-3, 48 h; method in brief: as §1

Row | GI50 (U-251) [µM] | GI50 (786-0) [µM] | GI50 (NCI-H460) [µM] | GI50 (K562) [µM] | GI50 (MCF7) [µM] | GI50 (HT-29) [µM] | Compound | TGI (U-251) [µM] | GI50 [1] [µM] | TGI [1] [µM] | TGI (786-0) [µM] | GI50 [2] [µM] | TGI [2] [µM] | TGI (NCI-H460) [µM] | TGI (K562) [µM] | TGI (MCF7) [µM] | GI50 [3] [µM] | TGI [3] [µM] | TGI (HT-29) [µM] | GI50 at 48 h [4] [µM] | TGI (Vero) [µM] | other results
1 | 9.7 | 11.7 | 13.5 | 0.1 | 9.3 | 7.2 | CC1=CC[C@H](C(C)(C)NC(=S)N/N=C/c2ccco2)CC1 | 81.5 | 10.8 | 13.8 | 9.8 | 10.7 | 14.1 | 10.8 | > 100 | 53.7 | 9.8 | 14.1 | 26.9 | 5.1 | 14.7 | GI50 (PC-3): 13.5 µM; TGI (PC-3): 27.2 µM
2 | 13.5 | 11.5 | 10.8 | 17.6 | 4.8 | 17.8 | CC1=CC[C@H](C(C)(C)NC(=S)N/N=C/c2cccs2)CC1 | 27.4 | 13.1 | 35.1 | 26.7 | 2.6 | 19 | 20.8 | > 100 | 11.5 | 13.6 | 41 | 57.8 | 10.1 | 13.4 | GI50 (PC-3): 17.8 µM; TGI (PC-3): 62.8 µM
3 | 89.2 | 87.2 | 75.7 | 1.6 | 15.2 | 20.2 | CC1=CC[C@H](C(C)(C)NC(=S)N/N=C/c2ccc(C)cc2)CC1 | > 100 | 67.2 | > 100 | > 100 | 75.9 | > 100 | > 100 | 56.8 | 93.6 | 78.5 | > 100 | 94.5 | 81.4 | > 100 | GI50 (PC-3): < 0.04 µM; TGI (PC-3): 0.9 µM
4 | > 100 | > 100 | > 100 | 45.6 | > 100 | 0.6 | CC1=CC[C@H](C(C)(C)NC(=S)N/N=C/c2cccc([N+](=O)[O-])c2)CC1 | > 100 | > 100 | > 100 | > 100 | > 100 | > 100 | > 100 | > 100 | > 100 | > 100 | > 100 | 21.9 | > 100 | > 100 | GI50 (PC-3): 9.5 µM; TGI (PC-3): 88 µM
5 | 43.4 | > 100 | 90.6 | 54 | 5 | 18.7 | COc1ccc(/C(C)=N/NC(=S)NC(C)(C)[C@H]2CC=C(C)CC2)cc1 | > 100 | 74.9 | > 100 | > 100 | 95.3 | > 100 | > 100 | > 100 | > 100 | > 100 | > 100 | > 100 | > 100 | > 100 | GI50 (PC-3): 83.6 µM; TGI (PC-3): > 100 µM
6 | > 100 | > 100 | > 100 | > 100 | > 100 | > 100 | CC1=CC[C@H](C(C)(C)NC(=S)N/N=C/c2ccc(F)cc2)CC1 | > 100 | > 100 | > 100 | > 100 | > 100 | > 100 | > 100 | > 100 | > 100 | > 100 | > 100 | > 100 | > 100 | > 100 | GI50 (PC-3): < 0.04 µM; TGI (PC-3): < 0.9 µM
